The text below walks through data of ChEMBL document CHEMBL4680175, “Sulfonamide-based ring-fused analogues for CAN508 as novel carbonic anhydrase inhibitors endowed with antitumor activity: Design, synthesis, and in vitro biological evaluation” (Eur J Med Chem, 2020).

The source made the active and inactive calls. The calls are words filed in the database; no cut-off is given here.

What all share (format): functional
The subject of assay [1] is MCF7. The experiment in a line: Induction of cell cycle arrest in human MCF7 cells assessed as fold increase in apoptotic cells at sub-G1 phase at IC50 concentration incubated for 24 hrs by PI/RNase staining based flow cytometric analysis relative to control. The essentials: (§1)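 Cells were washed in ice-cold PBS, fixed in ice-cold 70% ethanol, treated with 100 µg/mL RNase and stained with 40 µg/mL PI. DNA content was read by flow cytometry, with sub-G1 compared against control.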

Assay [2] relates to MCF7. Nature of the assay: Induction of apoptosis in human MCF7 cells assessed as necrotic cells by Annexin V-FITC/propidium iodide staining based flow cytometric analysis (reference value: 1.3 %). For orientation: Flow cytometry measures light scatter and fluorescence of single cells or particles in a stream.
Assay [3] concerns MCF7. The experiment in a line: Induction of cell cycle arrest in human MCF7 cells assessed as decrease in S phase population at IC50 concentration incubated for 24 hrs by PI/RNase staining based flow cytometric analysis. In outline:
as §1

Assay [4] deals with MDA-MB-468. The experiment in a line: Potency index, ratio of staurosporine IC50 to compound IC50 for antiproliferative activity against human MDA-MB-468 cells measured after 48 hrs under CoCl2-induced hypoxic condition by MTT assay. On the technique in general: Formazan colour is commonly taken as a measure of viable cells.
The test system of assay [5] is MDA-MB-468. Nature of the assay: Potency index, ratio of staurosporine IC50 to compound IC50 for antiproliferative activity against human MDA-MB-468 cells measured after 48 hrs under normoxic condition by MTT assay.

In the case of `N#Cc1c(-c2ccc(Cl)cc2)nc2c(/N=N/c3ccc(S(N)(=O)=O)cc3)c(N)nn2c1N`, the “fold change (FC)” value in the assay on MCF7 [1] is reported as 8. Moreover, in the assay with MCF7 [2], the Activity amounted to 2.17%. Besides, the outcome in the assay on MCF7 [3] was Active.

As for `N#Cc1c(-c2ccc(F)cc2)nc2c(/N=N/c3ccc(S(N)(=O)=O)cc3)c(N)nn2c1N`, in the assay with MCF7 [1], the “fold change (FC)” value is given as 11. For the same compound, the Activity in the assay on MCF7 [2] is on record as 1.75%. Moreover, the result in the assay on MCF7 [3] was Active.

On to `Cc1ccc(-c2nc3c(/N=N/c4ccc(S(N)(=O)=O)cc4)c(N)nn3c(N)c2C#N)cc1`, for which the “Ratio IC50” value in the assay on MDA-MB-468 [4] was determined as 2.1; in the assay with MDA-MB-468 [5], 3.1.
